For series [1], the system named is MCF7. The series can be described thus: Growth inhibition of MCF7 cells by crystal violet assay after 3 hrs. Particulars: Homo sapiens, MCF7, 3 h. In kind it is functional, cell-based. Put shortly:
(§1)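 Cells were seeded at 1000/well and left to adhere overnight at 37 °C in 5% CO2. They were then exposed for 3 h to a range of drug concentrations in serum-free RPMI 1640. Medium was replaced with fresh RPMI containing 10% fetal calf serum and 1% pen-strep, and cells were grown until untreated controls reached ~80% confluence (3-5 days). Cells were fixed with glutaraldehyde, stained with crystal violet, and the dye was solubilised in 70% ethanol before reading OD at 588 nm. IC50 is given as log molar. Each concentration was run six-fold, and each experiment at least twice.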

Series [2] has as its system NCI/ADR-RES. Nature of the series: Growth inhibition of MCF7/Adr cells by crystal violet assay after 3 hrs. The series is classed as functional, cell-based. Particulars: Homo sapiens. Put shortly:
(§2)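 Cancer lines were grown in RPMI 1640 with 10% FCS and 1% pen-strep and seeded at 1000 cells/well overnight. Drug was given in serum-free medium for 3 or 24 h, then fresh complete medium until controls reached ~80% confluence (3-5 days). Cells were fixed with glutaraldehyde and stained with crystal violet, solubilised in 70% ethanol and read at 588 nm. IC50 is log molar, with six replicates per concentration and ≥2 experiments.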

In series [3] the test system is SK-HEP1. Nature of the series: Growth inhibition of SK-HEP-1 cells by crystal violet assay after 3 hrs. In kind it is functional, cell-based. The conditions noted are these: Homo sapiens, SK-HEP1, 3 h. In a few lines: as §2
The test system of series [4] is HepG2. Nature of the series: Growth inhibition of HepG2 cells by crystal violet assay after 3 hrs. In kind it is functional, cell-based. The conditions noted are these: Homo sapiens, HepG2, 3 h. Put shortly: as §1
Series [5] relates to H9c2. Nature of the series: Growth inhibition of rat H9c2(2-1) cells by MTT assay after 3 hrs. In kind it is functional, cell-based. Particulars: H9c2, 3 h. Put shortly: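 Rat cardiomyocytes were kept in DMEM with 10% FCS and pen-strep and seeded at 500 cells/well overnight. They got serum-free drug medium for 3 h, then fresh complete medium until controls reached ~80% confluence (3-5 days). Read-out was MTT optical density at 554 nm, with IC50 as log molar concentration. There were six replicates per concentration and at least two experiments.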
In general terms: Tetrazolium assays rely on reduction of a dye to a coloured formazan, in cell work by metabolically active cells.

For series [6], the system named is Vero. The series can be described thus: Cytotoxicity against Vero cells by MTT assay after 3 hrs. The conditions noted are these: Chlorocebus sabaeus. In kind it is functional, cell-based. In a few lines: (§3)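 Vero cells were grown in DMEM with 10% FCS and 1% pen-strep at 37 °C in 5% CO2. They were seeded at 1000 cells/well and left overnight to adhere. Drug was given in serum-free medium for 3 or 24 h, then replaced with fresh complete medium until untreated wells reached ~80% confluence (3-5 days). MTT was read at 554 nm and IC50 given as log molar. Each concentration was run in six wells, each experiment at least twice.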

The test system of series [7] is Vero. The series can be described thus: Cytotoxicity against Vero cells by MTT assay after 24 hrs. The series is classed as functional, cell-based. The conditions noted are these: Chlorocebus sabaeus. In a few lines:
as §3

Series [8] concerns MCF7. Nature of the series: Growth inhibition of MCF7 cells by crystal violet assay after 24 hrs. Particulars: Homo sapiens, MCF7, 24 h. In kind it is functional, cell-based. In a few lines: as §2
In series [9] the test system is NCI/ADR-RES. Nature of the series: Growth inhibition of MCF7/Adr cells by crystal violet assay after 24 hrs. The conditions noted are these: Homo sapiens. In kind it is functional, cell-based. In a few lines:
as §2

Series [10] relates to SK-HEP1. Nature of the series: Growth inhibition of SK-HEP-1 cells by crystal violet assay after 24 hrs. In kind it is functional, cell-based. Particulars: Homo sapiens, SK-HEP1, 24 h. Put shortly: as §2
Series [11] relates to HepG2. The series can be described thus: Growth inhibition of HepG2 cells by crystal violet assay after 24 hrs. The series is classed as functional, cell-based. Particulars: Homo sapiens, HepG2, 24 h. Put shortly: as §2
In another series the test system is SHP77. Nature of the series: Growth inhibition of SHP77 cells by crystal violet assay after 24 hrs. The conditions noted are these: Homo sapiens, SHP77, 24 h. In kind it is functional, cell-based. In a few lines: as §2
The subject of the next series is DU-145. The series can be described thus: Growth inhibition of DU145 cells by crystal violet assay after 24 hrs. The conditions noted are these: Homo sapiens, DU-145, 24 h. In kind it is functional, cell-based. In a few lines:
as §2

In series [12] the test system is H9c2. Nature of the series: Growth inhibition of H9c2(2-1) cells by crystal violet assay after 24 hrs. Particulars: Rattus norvegicus, H9c2, 24 h.
The test system of series [13] is SK-HEP1. The series can be described thus: Decrease in drug uptake in SK-HEP-1 cells by flow cytometry at 0.5 uM in presence of 10% fetal bovine serum. In kind it is functional, Homo sapiens. The arrangement: scale not given: the % may be the effect or the level left. In a few lines:
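SK-HEP-1 cells at 200,000 per well were attached overnight. They were then exposed at 37 °C to 0.5 μM drug (final) in RPMI with 10% fetal bovine serum or without serum. Cells were trypsinized at 0.5, 1, 1.5, 2 and 3 h and Dox fluorophore measured by flow cytometry. Mean fluorescence was divided by untreated control to give relative fluorescence.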
On the technique in general: Flow cytometry measures light scatter and fluorescence of single cells or particles in a stream.

Series [14] can be described thus: Stability in buffer at pH 7.4 after 24 hrs. In kind it is physicochemical. The conditions noted are these: pH 7.4, 24 h. Put shortly: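 The compound was held in pH 7.4 buffer, without cells or growth medium, for 24 h at ambient temperature. Hydrolysis was followed by HPLC.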

SMILES strings stand for the structures.

One may read the IC50 as the concentration that inhibits the measured activity by half. Consider `COc1cccc2c1C(=O)c1c(O)c3c(c(O)c1C2=O)C[C@@](O)(C(=O)CO)C[C@@H]3O[C@H]1C[C@@H]2NCO[C@@H]2[C@H](C)O1` [DOXAZOLIDINE], for which the IC50 in the series on MCF7 [1] was 3.16 nM; in the series on NCI/ADR-RES [2], 3.16 nM; in the series with SK-HEP1 [3], 3.98 nM; in the series on HepG2 [4], 10 nM; in the series on H9c2 [5], 31.6 nM; in the series on Vero [6], 6.31 nM. In the series with Vero [7], the IC50 is 7.94 nM.
As for `CCCCOC(=O)Nc1ccc(COC(=O)N2CO[C@@H]3[C@H](C)O[C@@H](O[C@H]4C[C@](O)(C(=O)CO)Cc5c(O)c6c(c(O)c54)C(=O)c4c(OC)cccc4C6=O)C[C@@H]32)cc1`, the IC50 in the series on MCF7 [8] was 79400 nM; in the series with NCI/ADR-RES [9], 1260 nM; in the series with SK-HEP1 [10] it was 1580 nM; in the series with HepG2 [11], 20 nM; in the series with Vero [7], 794 nM; with SHP77 it was 79.4 nM. In addition, the values for the IC50 with DU-145 and in the series on H9c2 [12] were 501 nM and 63.1 nM, respectively.
For the compound `CCCCOC(=O)N1CO[C@@H]2[C@H](C)O[C@@H](O[C@H]3C[C@](O)(C(=O)CO)Cc4c(O)c5c(c(O)c43)C(=O)c3c(OC)cccc3C5=O)C[C@@H]21`, the IC50 with MCF7 [8] was 794 nM; with NCI/ADR-RES [9], 631 nM; with SK-HEP1 [10] it was 398 nM; in the series on HepG2 [11] it was 200 nM; in the series with Vero [7] it was 501 nM; in the series on SHP77 it was 251 nM. In addition, the IC50 in the series on DU-145 was 398 nM; in the series on H9c2 [12], 1580 nM.
On to `CCOC(=O)N1CO[C@@H]2[C@H](C)O[C@@H](O[C@H]3C[C@](O)(C(=O)CO)Cc4c(O)c5c(c(O)c43)C(=O)c3c(OC)cccc3C5=O)C[C@@H]21`, for which the IC50 in the series with MCF7 [1] was above 1000 nM; with NCI/ADR-RES [2], 5010 nM; with MCF7 [8] it was below 1000 nM; in the series on NCI/ADR-RES [9], above 10000 nM; in the series with SK-HEP1 [3] it was above 1000 nM; in the series on SK-HEP1 [10] it was above 1000 nM. For the same compound, the IC50 with HepG2 [4] was above 1000 nM; in the series on HepG2 [11] it was above 1000 nM; with H9c2 [5], 1580 nM.
As to `COc1cccc2c1C(=O)c1c(O)c3c(c(O)c1C2=O)C[C@@](O)(C(=O)CO)C[C@@H]3O[C@H]1C[C@H](N)[C@H](O)[C@H](C)O1` [DOXORUBICIN], the IC50 in the series with MCF7 [1] was 316 nM; in the series on NCI/ADR-RES [2], 6310 nM; in the series with MCF7 [8], 12.6 nM; in the series with NCI/ADR-RES [9], 2510 nM; in the series with SK-HEP1 [3], 100 nM; in the series on SK-HEP1 [10], 50.1 nM. The IC50 in the series with HepG2 [4] is 200 nM; in the series on HepG2 [11], 31.6 nM; in the series with H9c2 [5], 31.6 nM; with Vero [6], 1000 nM; in the series on Vero [7], 501 nM; with SHP77, 126 nM. Moreover, the results for the 50% inhibitory concentration (IC50) in the series on DU-145 and in the series with H9c2 [12] were 31.6 nM and 20 nM, respectively.
As to `CCCCCOC(=O)Nc1ccc(COC(=O)N2CO[C@@H]3[C@H](C)O[C@@H](O[C@H]4C[C@](O)(C(=O)CO)Cc5c(O)c6c(c(O)c54)C(=O)c4c(OC)cccc4C6=O)C[C@@H]32)cc1`, the 50% inhibitory concentration (IC50) in the series on MCF7 [8] is 2510 nM; in the series with NCI/ADR-RES [9], 316 nM; in the series on SK-HEP1 [10], 1000 nM; in the series with HepG2 [11], 50.1 nM; in the series on Vero [7] it was 1000 nM; in the series with SHP77 it was 50.1 nM. For the same compound, the IC50 in the series with DU-145 is 200 nM; with H9c2 [12] it was 631 nM.
Regarding `CCCCCOC(=O)N1CO[C@@H]2[C@H](C)O[C@@H](O[C@H]3C[C@](O)(C(=O)CO)Cc4c(O)c5c(c(O)c43)C(=O)c3c(OC)cccc3C5=O)C[C@@H]21`, the IC50 in the series with MCF7 [1] is above 1000 nM; with MCF7 [8], 794 nM; in the series on NCI/ADR-RES [9], 1000 nM; in the series with SK-HEP1 [3], above 1000 nM; with SK-HEP1 [10], 200 nM; in the series on HepG2 [4] it was above 1000 nM. For the same compound, the half-maximal inhibitory concentration (IC50) with HepG2 [11] was 316 nM; in the series with Vero [6] it was 3980 nM; with Vero [7], 5010 nM; in the series with SHP77, 501 nM; in the series on DU-145, 1000 nM; with H9c2 [12], 251 nM. For the same compound, the Activity in the series with SK-HEP1 [13] is 25%. For the same compound, the Stability result in series [14] is reported as “Stable”.

The values above are taken from ChEMBL document CHEMBL1137367, “Design, synthesis, and preliminary evaluation of doxazolidine carbamates as prodrugs activated by carboxylesterases” (J Med Chem, 2006).
